This note sets out measurements from ChEMBL document CHEMBL4138096, “Design, synthesis, molecular docking and cytotoxic evaluation of novel 2-furybenzimidazoles as VEGFR-2 inhibitors” (Eur J Med Chem, 2017).

SMILES strings stand for the structures.

Assay [1] relates to MCF7. Put plainly: Inhibition of VEGFR2 protein expression in human MCF7 cells at cytotoxic IC50 after 24 hrs by ELISA relative to untreated control. Format: functional. The method, boiled down: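 MCF-7 cells treated with compound in DMSO for 24 h at 37 °C, humidified 5% CO2. Cells were harvested and homogenised in saline. VEGFR-2 in homogenate was measured by double-antibody sandwich ELISA (monoclonal capture, biotinylated goat polyclonal detection, avidin-biotin-peroxidase, TMB, OD 451 nm). Levels (ng/ml) came from a standard curve as duplicate determinations, and % change was taken versus untreated cells.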
In general terms: ELISA stands for enzyme-linked immunosorbent assay.

Assay [2] deals with MCF7. The assay can be described thus: Cytotoxicity against human MCF7 cells assessed as reduction in cell viability after 48 hrs by SRB assay. It counts as functional, cell-based. To be noted: MCF7, 48 h. In short, it runs like this: (§1)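 Cells seeded and allowed to attach 24 h, then exposed to compound at […] for 48 h at 37 °C, 5% CO2. Fixed, stained with sulforhodamine B, bound dye released in Tris EDTA and read on ELISA reader. IC50 taken from survival curve (surviving fraction vs concentration); mean of four independent experiments.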
(In general: In SRB staining, fixed cells bind dye roughly in proportion to their protein.)

For a further assay, the system named is HepG2. Put plainly: Cytotoxicity against human HepG2 cells assessed as reduction in cell viability after 48 hrs by SRB assay. Format: functional, cell-based. The note with it: HepG2, 48 h. In short, it runs like this: as §1
The target of assay [3] is Vascular endothelial growth factor receptor 2 (Homo sapiens, UniProt P35968). The assay can be described thus: Inhibition of human VEGFR2 using TMB substrate by ELISA.
Sequence of Vascular endothelial growth factor receptor 2 (P35968 whole entry): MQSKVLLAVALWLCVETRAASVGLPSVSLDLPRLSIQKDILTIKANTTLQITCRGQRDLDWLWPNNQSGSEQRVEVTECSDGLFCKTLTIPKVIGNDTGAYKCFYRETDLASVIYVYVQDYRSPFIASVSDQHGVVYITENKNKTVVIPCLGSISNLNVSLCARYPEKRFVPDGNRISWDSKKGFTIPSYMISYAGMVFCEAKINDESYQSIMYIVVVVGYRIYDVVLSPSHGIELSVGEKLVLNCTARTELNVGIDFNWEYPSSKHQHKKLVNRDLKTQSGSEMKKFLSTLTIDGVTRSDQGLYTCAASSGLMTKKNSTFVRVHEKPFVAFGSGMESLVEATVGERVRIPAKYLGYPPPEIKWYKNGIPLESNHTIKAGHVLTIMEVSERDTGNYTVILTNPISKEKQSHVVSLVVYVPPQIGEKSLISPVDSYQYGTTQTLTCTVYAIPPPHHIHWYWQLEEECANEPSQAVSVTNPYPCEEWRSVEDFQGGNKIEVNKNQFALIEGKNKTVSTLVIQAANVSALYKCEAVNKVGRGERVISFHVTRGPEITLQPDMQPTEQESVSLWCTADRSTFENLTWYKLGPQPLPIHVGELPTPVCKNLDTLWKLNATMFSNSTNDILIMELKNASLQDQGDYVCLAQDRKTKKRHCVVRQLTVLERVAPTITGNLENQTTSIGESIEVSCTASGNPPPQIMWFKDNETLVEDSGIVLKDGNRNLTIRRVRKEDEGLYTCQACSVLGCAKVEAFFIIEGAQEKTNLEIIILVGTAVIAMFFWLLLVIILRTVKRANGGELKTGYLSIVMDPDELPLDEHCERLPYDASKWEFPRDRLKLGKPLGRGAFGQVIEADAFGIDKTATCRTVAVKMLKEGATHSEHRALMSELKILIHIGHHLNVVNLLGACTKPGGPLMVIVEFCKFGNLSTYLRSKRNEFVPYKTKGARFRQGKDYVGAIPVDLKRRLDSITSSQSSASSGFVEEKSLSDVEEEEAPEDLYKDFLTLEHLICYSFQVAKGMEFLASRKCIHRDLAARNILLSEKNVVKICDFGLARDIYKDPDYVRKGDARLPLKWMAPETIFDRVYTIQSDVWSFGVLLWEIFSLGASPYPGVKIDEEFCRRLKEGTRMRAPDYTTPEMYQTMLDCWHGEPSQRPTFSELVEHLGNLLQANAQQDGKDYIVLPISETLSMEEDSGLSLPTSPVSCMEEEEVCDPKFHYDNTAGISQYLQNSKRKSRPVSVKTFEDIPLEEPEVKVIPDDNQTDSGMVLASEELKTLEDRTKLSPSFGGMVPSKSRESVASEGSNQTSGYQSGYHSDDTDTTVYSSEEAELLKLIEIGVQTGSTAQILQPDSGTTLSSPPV

As usually defined, the IC50 is the concentration at which inhibition is half-maximal.

`NC(=O)/C(=C\c1ccccc1)n1c(-c2ccco2)nc2ccccc21`: the “inhibition (INH)” value with MCF7 [1] is on record as 80%. The IC50 amounted to 38.6 µM in the assay on MCF7 [2] and 63 µM in the assay with HepG2.

For the compound `NNC(=O)Cn1c(-c2ccco2)nc2ccccc21`, the “inhibition (INH)” value with MCF7 [1] is listed as 19%. Moreover, the IC50 in the assay on HepG2 is over 195 µM.

Regarding `CNC(=O)c1cc(Oc2ccc(NC(=O)Nc3ccc(Cl)c(C(F)(F)F)c3)cc2)ccn1` [SORAFENIB], in the assay on MCF7 [1], the “inhibition (INH)” value is recorded as 95.75%. In the assay with MCF7 [2], the IC50 was 4.33 µg/mL.

On to `Cc1ccc(-c2nc3ccccc3n2C(=O)C(=O)n2c(-c3ccc(C)o3)nc3ccccc32)o1`, for which the “inhibition (INH)” value with MCF7 [1] came to 17%. For the same compound, the IC50 in the assay on MCF7 [2] is 65.6 µM; in the assay on HepG2 it was over 111 µM.

Turning to `Cc1ccc(-c2nc3ccccc3[nH]2)o1`, the “inhibition (INH)” value in the assay on MCF7 [1] is reported as 39%. In the assay with MCF7 [2], the IC50 turned out to be 55.6 µM.

As for `N=C(Cn1c(-c2ccco2)nc2ccccc21)NN`, the “inhibition (INH)” value in the assay on MCF7 [1] was 27%. In addition, the IC50 in the assay with MCF7 [2] stood at 53.1 µM; with HepG2, 74.5 µM.

With `Cc1ccc(-c2nc3ccccc3n2CC(=O)O)o1`, the “inhibition (INH)” value in the assay on MCF7 [1] stood at 20%. The IC50 in the assay with MCF7 [2] is 139 µM; with HepG2 it was over 195 µM.

In the case of `c1ccc2[nH]c(-c3ccc(CN4CCOCC4)o3)nc2c1`, the “inhibition (INH)” value in the assay on MCF7 [1] was 58%. The IC50 is 55.5 µM in the assay with MCF7 [2] and 128 µM in the assay with HepG2.

In the case of `O=C(CCl)n1c(-c2ccco2)nc2ccccc21`, the “inhibition (INH)” value in the assay on MCF7 [1] is 40%. The IC50 in the assay on MCF7 [2] and with HepG2 was 60.9 µM throughout.

For `SC1=NNCC(n2c(-c3ccco3)nc3ccccc32)=N1`, the “inhibition (INH)” value in the assay on MCF7 [1] stood at 40%. For the same compound, the IC50 is 60.5 µM in the assay on MCF7 [2] and 62.1 µM in the assay on HepG2.

Take `O=C(O)Cn1c(-c2ccco2)nc2ccccc21`: in the assay on MCF7 [1], the “inhibition (INH)” value is given as 61%. The results for the IC50 in the assay with MCF7 [2] and in the assay on HepG2 were 63.1 µM and 149 µM, respectively.

For `O=C1CS/C(=C/n2c(-c3ccco3)nc3ccccc32)N1`, the “inhibition (INH)” value with MCF7 [1] was 86%. The IC50 in the assay on MCF7 [2] is 29.1 µM; in the assay with HepG2 it was 31.1 µM.

Take `CCOC(=O)Cn1c(-c2ccco2)nc2ccccc21`: the “inhibition (INH)” value in the assay on MCF7 [1] came out at 57%. Moreover, the results for the IC50 in the assay with MCF7 [2] and in the assay on HepG2 were 57.3 µM and over 185 µM, respectively.

Regarding `c1coc(-c2nc3ccccc3[nH]2)c1` [FUBERIDAZOLE], the “inhibition (INH)” value in the assay with MCF7 [1] was 43%. Further, the IC50 turned out to be 106 µM in the assay on MCF7 [2] and 103 µM with HepG2.

Turning to `Cc1ccc(-c2nc3ccccc3n2Cc2nnco2)o1`, the IC50 with MCF7 [2] was over 177 µM; with HepG2, 132 µM.

As to `Cc1ccc(-c2nc3ccccc3n2CC(=O)NN)o1`, in the assay with MCF7 [1], the “inhibition (INH)” value is recorded as 24%. For the same compound, the IC50 in the assay with MCF7 [2] was 68.3 µM; in the assay on HepG2 it was over 185 µM.

As for `S=c1[nH]nc(Cn2c(-c3ccco3)nc3ccccc32)s1`, in the assay on MCF7 [1], the “inhibition (INH)” value is recorded as 14%. The concentration for half-maximal inhibition (IC50) with MCF7 [2] is 52.6 µM; in the assay with HepG2, 47.6 µM.

For `Cc1ccc(-c2nc3ccccc3n2C(=O)n2c(-c3ccc(C)o3)nc3ccccc32)o1`, in the assay on MCF7 [1], the “inhibition (INH)” value is recorded as 9%. Besides, the IC50 is 58.3 µM in the assay on MCF7 [2] and over 118 µM in the assay with HepG2.

Take `CC/C(=C(\c1ccccc1)c1ccc(OCCN(C)C)cc1)c1ccccc1` [TAMOXIFEN]: in the assay with MCF7 [1], the “inhibition (INH)” value was found to be 98%.

Regarding `CCOC(=O)CSc1nnc(Cn2c(-c3ccco3)nc3ccccc32)s1`, the “inhibition (INH)” value with MCF7 [1] was 92%. The results for the IC50 in the assay with MCF7 [2] and in the assay on HepG2 were 28.5 µM and 62.1 µM, respectively.

For `Cc1ccc(-c2nc3ccccc3n2CC(=O)N/N=C/c2ccccc2Cl)o1`, the “inhibition (INH)” value in the assay on MCF7 [1] is 96%. The 50% inhibitory concentration (IC50) was determined as 1.26 µM in assay [3], 21.2 µM with MCF7 [2] and 22.6 µM in the assay with HepG2.

`CCOC(=O)Cn1c(-c2ccc(C)o2)nc2ccccc21`: in the assay with MCF7 [1], the “inhibition (INH)” value worked out at 25%. Further, the half-maximal inhibitory concentration (IC50) in the assay on MCF7 [2] is 63.5 µM; in the assay with HepG2, over 176 µM.

Regarding `COC(=O)Cn1c(-c2ccco2)nc2ccccc21`, in the assay on MCF7 [1], the “inhibition (INH)” value stood at 61%. Moreover, the results for the IC50 in the assay on MCF7 [2] and in the assay with HepG2 were 80.6 µM and 67.3 µM, respectively.

`NNC(=O)CSc1nnc(Cn2c(-c3ccco3)nc3ccccc32)s1`: the “inhibition (INH)” value in the assay on MCF7 [1] is 96%. Further, the IC50 in assay [3] is 1.41 µM; in the assay with MCF7 [2], 21.4 µM; with HepG2, 26.9 µM.

Take `COC(=O)Cn1c(-c2ccc(C)o2)nc2ccccc21`: the “inhibition (INH)” value in the assay with MCF7 [1] was 38%. For the same compound, the IC50 with MCF7 [2] is 87 µM; in the assay with HepG2 it was over 185 µM.

As for `N#C/C(=C1/SCC(=O)N1c1ccccc1)n1c(-c2ccco2)nc2ccccc21`, the “inhibition (INH)” value in the assay on MCF7 [1] is listed as 55%. In addition, the IC50 with MCF7 [2] is 55.9 µM; in the assay on HepG2, 39.6 µM.

For the compound `N=C1N=C(n2c(-c3ccco3)nc3ccccc32)CN1`, the “inhibition (INH)” value in the assay with MCF7 [1] was found to be 22%. The IC50 in the assay on MCF7 [2] was 93 µM; in the assay on HepG2 it was 63.5 µM.

Take `O=C(Cn1c(-c2ccco2)nc2ccccc21)N/N=C/c1ccccc1Cl`: the “inhibition (INH)” value in the assay with MCF7 [1] amounted to 94%. Moreover, the IC50 turned out to be 0.64 µM in assay [3], 26.1 µM in the assay with MCF7 [2] and 25.9 µM in the assay with HepG2.

On to `ClC(Cl)(Cl)c1nnc(Cn2c(-c3ccco3)nc3ccccc32)o1`, for which the IC50 was over 131 µM in the assay with MCF7 [2] and 85.6 µM in the assay on HepG2.

In the case of `N#CCn1c(-c2ccco2)nc2ccccc21`, in the assay on MCF7 [1], the “inhibition (INH)” value is recorded as 39%. In addition, the IC50 in the assay with MCF7 [2] and in the assay with HepG2 was 88.1 µM throughout.

Consider `NC(=O)/C(=C\c1ccccc1Cl)n1c(-c2ccco2)nc2ccccc21`, for which the “inhibition (INH)” value with MCF7 [1] turned out to be 57%. In addition, the IC50 in the assay on MCF7 [2] stood at 40 µM; in the assay on HepG2, 44.8 µM.

Take `NC(=O)Cn1c(-c2ccco2)nc2ccccc21`: the “inhibition (INH)” value in the assay on MCF7 [1] amounted to 13%. The IC50 is 118 µM in the assay with MCF7 [2] and 157 µM with HepG2.
